PMC11590664 (European journal of medicinal chemistry, 2023)

Legend:
HEK-293 cells = test: Cytotoxicity / viability assay, HEK-293; type: cell-based; conditions: Homo sapiens, HEK293, read-out: HEK-293 IC50
Summary of the method: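 HEK-293 cells were grown in medium per the provider's instructions with 100 units/mL penicillin and 100 μg/mL streptomycin, at 37 °C in 5 % CO2. Log-phase cells were seeded at 5000 per well, left 24 h, then exposed in triplicate to a range of test compound concentrations for 72 h. Resazurin was added for 4–6 h and fluorescence read. Values are relative to DMSO vehicle, with IC50 from a variable-slope normalized-response fit. Each compound was tested at least three times.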

[1] = test system: phosphorylation of FLT3 and ERK in MOLM14 cells; test: Western blot, MOLM14 cells; type: cell-based, human; conditions: 2 h
Summary of the method: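 Cells kept at 37 °C under 5 % CO2. Total cell lysates separated by SDS-PAGE and transferred to nitrocellulose. Membranes probed with primary antibodies to pFLT3 Y842, total FLT3, pERK, total ERK and GAPDH, then with secondary antibodies, and imaged.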

KIT = KIT (Homo sapiens, UniProt P10721); test: KINOMEscan site-directed competition binding assay, KIT; conditions: 4.5 nM compound, 97 kinase panel
Summary of the method: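 Competition binding read by qPCR against DNA-tagged kinases. Streptavidin magnetic beads loaded with biotinylated ligand (30 min, RT), biotin-blocked and washed. Kinase, beads and test compound (diluted from 100x DMSO stocks) combined in 20 % SeaBlock, 0.17x PBS, 0.05 % Tween 20, 6 mM DTT; 1 h RT with shaking. […] Kinase in eluate quantified by qPCR.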

KIT, sequence (P10721 26-976): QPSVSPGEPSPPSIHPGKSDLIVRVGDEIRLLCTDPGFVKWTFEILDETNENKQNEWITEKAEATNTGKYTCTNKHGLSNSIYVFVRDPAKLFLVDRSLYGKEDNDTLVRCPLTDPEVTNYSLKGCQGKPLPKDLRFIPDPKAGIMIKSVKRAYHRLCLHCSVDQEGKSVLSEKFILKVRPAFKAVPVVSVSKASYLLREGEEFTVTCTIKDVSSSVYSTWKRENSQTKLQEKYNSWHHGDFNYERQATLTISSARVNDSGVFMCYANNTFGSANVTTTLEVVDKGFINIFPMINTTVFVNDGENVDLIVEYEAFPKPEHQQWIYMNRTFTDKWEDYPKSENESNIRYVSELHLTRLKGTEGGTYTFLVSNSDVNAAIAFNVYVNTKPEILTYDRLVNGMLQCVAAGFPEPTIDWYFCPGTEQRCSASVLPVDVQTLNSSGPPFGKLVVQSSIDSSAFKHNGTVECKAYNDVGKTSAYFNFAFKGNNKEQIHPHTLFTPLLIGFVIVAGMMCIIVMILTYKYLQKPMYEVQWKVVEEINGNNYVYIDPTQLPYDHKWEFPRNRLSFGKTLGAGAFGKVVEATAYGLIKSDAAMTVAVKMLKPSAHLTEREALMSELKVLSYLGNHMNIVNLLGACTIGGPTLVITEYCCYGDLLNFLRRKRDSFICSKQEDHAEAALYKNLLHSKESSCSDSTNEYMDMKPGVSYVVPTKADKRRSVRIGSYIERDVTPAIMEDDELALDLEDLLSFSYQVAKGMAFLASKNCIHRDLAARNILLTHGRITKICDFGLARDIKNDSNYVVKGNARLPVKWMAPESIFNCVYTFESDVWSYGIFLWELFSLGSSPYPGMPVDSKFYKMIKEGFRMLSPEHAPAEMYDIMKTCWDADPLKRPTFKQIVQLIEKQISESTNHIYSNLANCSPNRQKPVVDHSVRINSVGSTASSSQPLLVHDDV

| binding affinity with KIT (KIT) | SMILES | IC50 (HEK-293 cells) [nM] | inhibitory effects on the phosphorylation of FLT3 and ERK ([1]; 1X IC50 (4.5 nM)) | inhibitory effects on the phosphorylation of FLT3 and ERK ([1]; 10X IC50) |
| --- | --- | --- | --- | --- |
|  | COc1cc(Nc2cccc(-c3cnc4cc(-c5ccc(S(C)(=O)=O)cc5)ccn34)n2)cc(OC)c1OC [Compound 42, 6-(7-(4-(methylsulfonyl)phenyl)imidazo [1,2-a]pyridin-3-yl)-N-(3,4,5-trimethoxyphenyl)pyridin-2-amine] | > 1000 |  |  |
| minimal binding affinity | Cn1cc(-c2ccn3c(-c4cccc(Nc5ccc(S(C)(=O)=O)cc5)n4)cnc3c2)cn1 [Compound 24, 6-(7-(1-methyl-1H-pyrazol-4-yl)imidazo [1,2-a]pyridin-3-yl)-N-(4-(methylsulfonyl)phenyl)pyridin-2-amine] | > 1000 | noticeable signal downregulation | nearly complete signal downregulation |
|  | COc1ccc(Nc2cccc(-c3cnc4cc(-c5cnn(C)c5)ccn34)n2)cc1OC [Compound 20, N-(3,4-dimethoxyphenyl)-6-(7-(1-methyl-1H-pyrazol-4-yl)imidazo [1,2-a]pyridin-3-yl)pyridin-2-amine] | > 1000 |  |  |
